# Test results taken from ChEMBL document CHEMBL6071141, “In vitro and in vivo evaluation of Bombesin-MMAE conjugates for targeted tumour therapy” (Eur J Med Chem, 2024).
# Numbered stars: 1 amine (or outer) side, 2 acyl side, 3 side chain; on linkers, the order of the positions; unused ones are H or OH. Bridge positions count the residues as written; N and C are the ends. Square brackets hold non-standard residues; d marks the D form. Peptide text beside a SMILES is read from it. I, II: the chains in the order shown. * marks the point of attachment. Hexanoyl(6-succinimido-3yl) = O=C1CC([*:1])C(=O)N1CCCCCC(=O)[*:2]; Dolaproine = CO[C@@H]([C@@H]1CCCN1)[C@@H](C)C(=O)O; X2 = O=C([C@H](CC1=CSC2C=CC=CC12)N[*:1])[*:2]; Dil = CC[C@H](C)[C@H](NC)[C@@H](CC(=O)O)OC; Sta = CC(C)C[C@H](N)[C@@H](O)CC(=O)O; PABC = O=C(OCc1ccc(N[*:1])cc1)[*:2]; X3 = C[C@@H](N*)[C@@H](O)c1ccccc1; Cit = NC(=O)NCCC[C@H](N)C(=O)O; PEG4 = NCCOCCOCCOCCOCCC(=O)O; NMeV = CN[C@H](C(=O)O)C(C)C; Nle = CCCC[C@H](N)C(=O)O; βAla = NCCC(=O)O
# Experiments:
# [1] = Cytotoxicity against human MDA-MB-231 cells assessed as inhibition of cell growth incubated with compound for 72 hrs followed by further incubated for 72 hrs (single treatment) by CellTiter 96 aqueous assay; format: toxicity, cell-based
# Summary of the method: (§1)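 PC-3 or MDA-MB-231 cells were treated the day after seeding with serial dilutions, from 2000 nM for conjugates and 100 nM for MMAE, for 72 h. Then the assay was stopped, or run 72 h more after a medium change (single) or re-treatment (double). Controls got 0.05 % DMSO. Read-out was MTS absorbance at 490 nm after 90 min. IC50 by non-linear regression; ≥2 experiments, triplicates.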
# [2] = target: T1, Gastrin-releasing peptide receptor (Homo sapiens, UniProt P30550); test: Displacement of 125 I- [Tyr4] from bombesin receptor 2 in human PC-3 cells assessed as inhibition by radioligand displacement assay; format: cell-based
# T1 sequence (P30550 whole entry): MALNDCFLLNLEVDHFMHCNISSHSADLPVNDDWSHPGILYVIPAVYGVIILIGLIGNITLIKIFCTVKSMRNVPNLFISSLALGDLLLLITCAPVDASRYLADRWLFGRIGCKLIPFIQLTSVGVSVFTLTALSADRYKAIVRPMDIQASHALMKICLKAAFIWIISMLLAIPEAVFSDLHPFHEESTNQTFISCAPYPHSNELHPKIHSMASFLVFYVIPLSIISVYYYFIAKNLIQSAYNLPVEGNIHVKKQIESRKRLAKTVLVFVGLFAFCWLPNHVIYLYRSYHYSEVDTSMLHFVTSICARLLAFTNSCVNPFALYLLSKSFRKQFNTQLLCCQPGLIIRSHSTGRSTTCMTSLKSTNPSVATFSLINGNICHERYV
# Summary of the method: (§2)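 Competition binding on membrane preparations from PC-3 or MDA-MB-231 cells against ¹²⁵I-[Tyr⁴]-bombesin, with conjugates at 10 μM–10 pM. IC50 was taken as the concentration giving 50 % inhibition of tracer binding.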
# [3] = Cytotoxicity against human PC-3 cells assessed as inhibition of cell growth incubated for 72 hrs by CellTiter 96 aqueous assay; format: toxicity, cell-based; summary of the method: as §1
# [4] = Cytotoxicity against human MDA-MB-231 cells assessed as inhibition of cell growth incubated for 72 hrs and followed by treated with compound continued incubation for further 72 hrs (double treatment) after retreatment of compound by CellTiter 96 aqueous assay; format: toxicity, cell-based; summary of the method: as §1
# [5] = Cytotoxicity against human PC-3 cells assessed as inhibition of cell growth incubated with compound for 72 hrs followed by further incubated for 72 hrs (single treatment) by CellTiter 96 aqueous assay; format: toxicity, cell-based; summary of the method: as §1
# [6] = Cytotoxicity against human PC-3 cells assessed as inhibition of cell growth incubated for 72 hrs and followed by treated with compound continued incubation for further 72 hrs (double treatment) after retreatment of compound by CellTiter 96 aqueous assay; format: toxicity, cell-based; summary of the method: as §1
# [7] = Cytotoxicity against human cells MDA-MB-231 assessed as inhibition of cell growth incubated for 72 hrs by CellTiter 96 aqueous assay; format: toxicity, cell-based; details: MDA-MB-231 cells; summary of the method: as §1
# [8] = target: T1, Gastrin-releasing peptide receptor; test: Displacement of 125 I- [Tyr4] from bombesin receptor 2 in human MDA-MB-231 cells assessed as inhibition by radioligand displacement assay; format: cell-based; summary of the method: as §2
# [9] = Displacement of 125 I- [Tyr4] from bombesin receptor 1 (unknown origin) assessed as inhibition by radioligand competitive binding assay; set-up: species or system Homo sapiens
# [10] = target: T1, Gastrin-releasing peptide receptor; test: Displacement of 125 I- [Tyr4] from bombesin receptor 2 (unknown origin) assessed as inhibition by radioligand competitive binding assay
# [11] = target: T2, Bombesin receptor subtype-3 (Homo sapiens, UniProt P32247); test: Displacement of 125 I- [Tyr4] from bombesin receptor 3 (unknown origin) assessed as inhibition by radioligand competitive binding assay
# T2 sequence (P32247 whole entry): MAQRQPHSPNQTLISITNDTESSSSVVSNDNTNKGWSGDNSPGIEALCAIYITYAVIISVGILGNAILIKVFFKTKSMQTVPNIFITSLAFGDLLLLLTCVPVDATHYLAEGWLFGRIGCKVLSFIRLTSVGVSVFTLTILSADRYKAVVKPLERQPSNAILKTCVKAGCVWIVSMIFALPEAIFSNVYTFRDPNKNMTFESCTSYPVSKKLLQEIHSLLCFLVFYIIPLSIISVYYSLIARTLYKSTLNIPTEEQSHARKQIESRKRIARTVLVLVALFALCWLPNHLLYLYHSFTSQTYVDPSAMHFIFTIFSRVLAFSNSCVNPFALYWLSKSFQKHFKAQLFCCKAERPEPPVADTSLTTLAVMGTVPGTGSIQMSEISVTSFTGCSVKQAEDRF
SMILES,IC50 at 144 h [1] [nM],IC50 [2] [nM],IC50 at 72 h [3] [nM],IC50 at 144 h [4] [nM],IC50 at 144 h [5] [nM],IC50 at 144 h [6] [nM],IC50 at 72 h [7] [nM],IC50 [8] [nM],IC50 [9] [nM],IC50 [10] [nM],IC50 [11] [nM]
CC[C@H](C)[C@@H]([C@@H](CC(=O)N1CCC[C@H]1[C@H](OC)[C@@H](C)C(=O)N[C@H](C)[C@@H](O)c1ccccc1)OC)N(C)C(=O)[C@@H](NC(=O)[C@H](C(C)C)N(C)C(=O)OCc1ccc(NC(=O)[C@H](CCCNC(N)=O)NC(=O)CNC(=O)[C@H](CCC(=O)O)NC(=O)CCCCCN2C(=O)CC(SC[C@H](NC(C)=O)C(=O)NCCOCCOCCOCCOCCC(=O)N[C@H](Cc3ccccc3)C(=O)N[C@@H](CCC(N)=O)C(=O)N[C@@H](CC3=CSC4C=CC=CC34)C(=O)N[C@@H](C)C(=O)N[C@H](C(=O)NCC(=O)N[C@@H](Cc3c[nH]cn3)C(=O)N[C@@H](CC(C)C)[C@@H](O)CC(=O)N[C@@H](CC(C)C)C(N)=O)C(C)C)C2=O)cc1)C(C)C (stereo partly specified),171,71.1,586,130,142,116,943,76.9,,,
CC(=O)N[C@@H](CS)C(=O)N[C@H](C(=O)N[C@@H](CC(C)C)[C@@H](O)CC(=O)N[C@H](Cc1ccccc1)C(=O)N[C@H](CCC(N)=O)C(=O)NCC(=O)N[C@@H](CC(C)C)C(=O)N[C@@H](C)C(=O)N[C@@H](Cc1c[nH]c2ccccc12)C(=O)N[C@@H](Cc1c[nH]cn1)C(N)=O)C(C)C,,,,,,,,,> 10000,4750,> 10000
CCCC[C@H](NC(=O)[C@H](CC(C)C)NC(=O)[C@H](Cc1c[nH]cn1)NC(=O)CNC(=O)[C@@H](NC(=O)[C@H](C)NC(=O)[C@H](CC1=CSC2C=CC=CC12)NC(=O)[C@H](CCC(N)=O)NC(=O)[C@H](CC(N)=O)NC(=O)CCOCCOCCOCCOCCNC(=O)[C@H](CSC1CC(=O)N(CCCCCC(=O)N[C@@H](CCC(=O)O)C(=O)NCC(=O)N[C@@H](CCCNC(N)=O)C(=O)Nc2ccc(COC(=O)N(C)[C@H](C(=O)N[C@H](C(=O)N(C)[C@@H]([C@@H](C)CC)[C@@H](CC(=O)N3CCC[C@H]3[C@H](OC)[C@@H](C)C(=O)N[C@H](C)[C@@H](O)c3ccccc3)OC)C(C)C)C(C)C)cc2)C1=O)NC(C)=O)C(C)C)C(N)=O (stereo partly specified) (I: Ac-C[PEG4]NQ[X2]AVGHL[Nle]-NH2 / II: EG[Cit][PABC][NMeV]V[Dil][Dolaproine]-X3; linker I:1-II:N via Hexanoyl(6-succinimido-3yl)),268,80.7,782,217,216,165,1260,82.4,,,
CC(=O)N[C@@H](CS)C(=O)N[C@H](Cc1ccccc1)C(=O)N[C@@H](CCC(N)=O)C(=O)N[C@@H](Cc1c[nH]c2ccccc12)C(=O)N[C@@H](C)C(=O)N[C@H](C(=O)NCCC(=O)N[C@@H](Cc1c[nH]cn1)C(=O)N[C@@H](CC(C)C)[C@@H](O)CC(=O)N[C@@H](CC(C)C)C(N)=O)C(C)C,,,,,,,,,> 10000,5290,5250
CC(=O)N[C@H](Cc1ccccc1)C(=O)N[C@@H](CCC(N)=O)C(=O)N[C@@H](Cc1c[nH]c2ccccc12)C(=O)N[C@@H](C)C(=O)N[C@H](C(=O)NCC(=O)N[C@@H](Cc1c[nH]cn1)C(=O)N[C@@H](CC(C)C)[C@@H](O)CC(=O)N[C@@H](CC(C)C)C(N)=O)C(C)C,,,,,,,,,> 10000,,1.11
CCCC[C@H](NC(=O)C[C@H](O)[C@H](CC(C)C)NC(=O)[C@H](Cc1c[nH]cn1)NC(=O)CCNC(=O)[C@@H](NC(=O)[C@H](C)NC(=O)[C@H](Cc1c[nH]c2ccccc12)NC(=O)[C@H](CCC(N)=O)NC(=O)[C@@H](Cc1ccccc1)NC(C)=O)C(C)C)C(N)=O (Ac-[dF]QWAV[βAla]H[Sta][Nle]-NH2),,,,,,,,,> 10000,> 10000,> 10000
CC(=O)N[C@@H](CS)C(=O)N[C@H](Cc1ccccc1)C(=O)N[C@@H](CCC(N)=O)C(=O)N[C@@H](Cc1c[nH]c2ccccc12)C(=O)N[C@@H](C)C(=O)N[C@H](C(=O)N(C)CC(=O)N[C@@H](Cc1c[nH]cn1)C(=O)N[C@@H](CC(C)C)[C@@H](O)CC(=O)N[C@@H](CC(C)C)C(N)=O)C(C)C,,,,,,,,,> 10000,36.3,3600
CCCC[C@H](NC(=O)C[C@H](O)[C@H](CC(C)C)NC(=O)[C@H](Cc1c[nH]cn1)NC(=O)CCNC(=O)[C@@H](NC(=O)[C@H](C)NC(=O)[C@H](Cc1c[nH]c2ccccc12)NC(=O)[C@H](CCC(N)=O)NC(=O)[C@@H](Cc1ccccc1)NC(C)=O)C(C)C)C(=O)N[C@@H](CS)C(N)=O,,,,,,,,,> 10000,> 10000,> 1000
CCCC[C@H](NC(=O)C[C@H](O)[C@H](CC(C)C)NC(=O)[C@H](Cc1c[nH]cn1)NC(=O)CNC(=O)[C@@H](NC(=O)[C@H](C)NC(=O)[C@H](Cc1c[nH]c2ccccc12)NC(=O)[C@H](CCC(N)=O)NC(=O)[C@@H](Cc1ccccc1)NC(C)=O)C(C)C)C(=O)N[C@@H](CS)C(N)=O,,,,,,,,,> 10000,> 10000,> 10000
CC(=O)N[C@H](Cc1ccccc1)C(=O)N[C@@H](CCC(N)=O)C(=O)N[C@@H](Cc1c[nH]c2ccccc12)C(=O)N[C@@H](C)C(=O)N[C@H](C(=O)NCC(=O)N[C@@H](Cc1c[nH]cn1)C(=O)N[C@@H](CC(C)C)[C@@H](O)CC(=O)N[C@@H](CC(C)C)C(=O)N[C@@H](CS)C(N)=O)C(C)C,,,,,,,,,> 10000,> 10000,10.1
CCCC[C@H](NC(=O)C[C@H](O)[C@H](CC(C)C)NC(=O)[C@H](Cc1c[nH]cn1)NC(=O)CN(C)C(=O)[C@@H](NC(=O)[C@H](C)NC(=O)[C@H](Cc1c[nH]c2ccccc12)NC(=O)[C@H](CCC(N)=O)NC(=O)[C@@H](Cc1ccccc1)NC(C)=O)C(C)C)C(=O)N[C@@H](CS)C(N)=O,,,,,,,,,> 10000,> 10000,> 1000
CCCC[C@H](NC(=O)C[C@H](O)[C@H](CC(C)C)NC(=O)[C@H](Cc1c[nH]cn1)NC(=O)CCNC(=O)[C@@H](NC(=O)[C@H](C)NC(=O)[C@H](Cc1c[nH]c2ccccc12)NC(=O)[C@H](CCC(N)=O)NC(=O)[C@@H](Cc1ccccc1)NC(=O)[C@H](CS)NC(C)=O)C(C)C)C(N)=O,,,,,,,,,> 10000,2180,> 10000
CCCC[C@H](NC(=O)C[C@H](O)[C@H](CC(C)C)NC(=O)[C@H](Cc1c[nH]cn1)NC(=O)CCNC(=O)[C@@H](NC(=O)[C@H](C)NC(=O)[C@H](Cc1c[nH]c2ccccc12)NC(=O)[C@H](CCC(N)=O)NC(=O)[C@@H](Cc1ccccc1)NC(=O)[C@H](CSC1CC(=O)N(CCCCCC(=O)N[C@H](C(=O)N[C@@H](CCCNC(N)=O)C(=O)Nc2ccc(COC(=O)N(C)[C@H](C(=O)N[C@H](C(=O)N(C)[C@@H]([C@@H](C)CC)[C@@H](CC(=O)N3CCC[C@H]3[C@H](OC)[C@@H](C)C(=O)N[C@H](C)[C@@H](O)c3ccccc3)OC)C(C)C)C(C)C)cc2)C(C)C)C1=O)NC(C)=O)C(C)C)C(N)=O (stereo partly specified),218,,852,176,132,121,1280,,,,
